Laboratory results reported in ChEMBL document CHEMBL4196174, “Discovery of Indole Derivatives as Novel and Potent Dengue Virus Inhibitors” (J Med Chem, 2018).
Converted amounts (≈) assume the structure as drawn.

Legend:
[1] = tested on: Salmonella typhimurium; assay: Mutagenicity in Salmonella typhimurium in absence of human liver S9 fraction by Ames test; format: toxicity, organism-based; details: salmonella enterica subsp. enterica serovar typhimurium
[2] = (§1) Cytotoxicity against African green monkey Vero cells assessed as cell growth inhibition after 4 days by MTS/PMS method; format: cell-based; details: chlorocebus sabaeus, Vero cells
Outline: (§2)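 Cytotoxicity run as in the yield assay, but without virus. Vero cells (5×10^4/well) were exposed to 3- or 5-fold serial dilutions in MEM with 2% FBS. Viability was read by the MTS/PMS colorimetric method. CC50 was derived by logarithmic interpolation.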

[3] = tested on: dengue virus type 1; assay: Antiviral activity against Dengue virus 1 Djibouti D1/H/IMTSSA/98/606 infected in African green monkey Vero cells assessed as reduction in viral yield after 7 days by qRT-PCR analysis; format: functional, organism-based; details: Djibouti D1/H/IMTSSA/98/606, Vero, 168 h
Outline: (§3)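 Virus yield reduction in Vero cells (seeded 5×10^4/well). Next day infected with DENV (MOI 0.01) in assay medium (MEM, 2% FBS, 0.075% bicarbonate, 2 mM L-glutamine). After 1 h, input virus was removed and cells rinsed 3 times. Medium with 3- or 5-fold compound serial dilutions was then added. Incubation was 4 days (DENV-2, DENV-4) or 7 days (DENV-1, DENV-3). Supernatant viral RNA was measured by RT-qPCR, and EC50 obtained by logarithmic interpolation.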

[4] = tested on: dengue virus type 3; assay: Antiviral activity against Dengue virus 3 H87 infected in African green monkey Vero cells assessed as reduction in viral yield after 7 days by qRT-PCR analysis; format: functional, organism-based; details: 168 h; outline: as §3
[5] = tested on: dengue virus type 4; assay: Antiviral activity against Dengue virus 4 DAKHD34460 infected in African green monkey Vero cells assessed as reduction in viral yield after 4 days by qRT-PCR analysis; format: functional, organism-based; details: 96 h; outline: as §3
[6] = tested on: dengue virus type 2; assay: Antiviral activity against Dengue virus 2 Rega infected in African green monkey Vero cells assessed as reduction in viral yield after 4 days by qRT-PCR analysis; format: functional, organism-based; outline: as §3
[7] = tested on: Salmonella typhimurium; assay: Mutagenicity in Salmonella typhimurium in presence of human liver S9 fraction by Ames test; format: toxicity, organism-based; details: salmonella enterica subsp. enterica serovar typhimurium
[8] = Drug metabolism in human liver microsomes after 15 mins; format: ADME, microsome; details: for Drug metabolism: microsomes, 0.25 h
Outline: (§4)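 Percentage of compound metabolized after 15 min incubation with human or rat liver microsomes.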

[9] = tested on: Vero; assay: as §1; format: cell-based; details: chlorocebus sabaeus, vero, 96 h; outline: as §2
[10] = Solubility of the compound in DMSO solution at pH 7.4; format: physicochemical
Outline: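 Solubility measured at pH 7.4, starting from a DMSO solution.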

[11] = Drug metabolism in rat liver microsomes after 15 mins; format: ADME, microsome; details: for Drug metabolism: microsomes, 0.25 h; outline: as §4
[12] = Protein binding in rat plasma; format: ADME, cell-free; details: for fraction unbound: read-out: PPB (converted)
[13] = (§5) Apparent permeability across apical to basolateral side in MDR1 transfected pig LLC-PK1 cells in absence of P-gp inhibitor GF120918; format: ADME, cell-based, Sus scrofa; details: llc-pk1
Outline: (§6)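 Permeability measured in MDR1-transfected LLC-PK1 cells without the P-gp inhibitor GF120918.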

[14] = molecular target: Cytochrome P450 2D6 (Homo sapiens, UniProt P10635); assay: Inhibition of CYP2D6 (unknown origin); format: ADME
Cytochrome P450 2D6, sequence (P10635 whole entry): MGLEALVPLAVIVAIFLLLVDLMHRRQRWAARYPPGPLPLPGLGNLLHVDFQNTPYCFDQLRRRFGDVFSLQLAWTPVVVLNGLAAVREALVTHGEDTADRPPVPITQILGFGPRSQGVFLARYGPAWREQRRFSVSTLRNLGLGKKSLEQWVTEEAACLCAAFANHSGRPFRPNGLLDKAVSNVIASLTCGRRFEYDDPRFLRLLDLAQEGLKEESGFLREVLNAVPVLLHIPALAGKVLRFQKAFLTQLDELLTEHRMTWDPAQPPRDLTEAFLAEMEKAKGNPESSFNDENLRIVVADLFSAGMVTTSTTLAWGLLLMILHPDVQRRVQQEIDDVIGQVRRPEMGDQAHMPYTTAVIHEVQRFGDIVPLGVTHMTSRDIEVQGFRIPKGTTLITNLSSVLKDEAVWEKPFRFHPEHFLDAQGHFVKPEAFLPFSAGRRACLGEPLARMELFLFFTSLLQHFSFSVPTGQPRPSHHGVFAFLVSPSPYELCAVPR

[15] = molecular target: Cytochrome P450 3A4 (Homo sapiens, UniProt P08684); assay: Inhibition of CYP3A4 (unknown origin); format: ADME
Cytochrome P450 3A4, sequence (P08684 whole entry): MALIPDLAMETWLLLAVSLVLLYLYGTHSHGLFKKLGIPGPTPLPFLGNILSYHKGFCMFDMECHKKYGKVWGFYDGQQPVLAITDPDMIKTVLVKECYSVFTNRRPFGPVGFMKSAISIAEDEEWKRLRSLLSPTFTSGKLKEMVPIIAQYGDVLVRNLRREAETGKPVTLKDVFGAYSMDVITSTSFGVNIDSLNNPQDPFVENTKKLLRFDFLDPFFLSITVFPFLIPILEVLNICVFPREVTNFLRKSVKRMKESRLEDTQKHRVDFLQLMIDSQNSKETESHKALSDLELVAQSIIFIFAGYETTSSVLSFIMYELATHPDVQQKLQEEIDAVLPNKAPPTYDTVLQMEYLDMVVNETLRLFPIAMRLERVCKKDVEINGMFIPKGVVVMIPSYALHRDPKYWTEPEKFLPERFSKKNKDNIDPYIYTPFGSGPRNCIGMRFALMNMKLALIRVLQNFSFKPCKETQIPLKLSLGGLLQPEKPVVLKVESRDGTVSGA

[16] = molecular target: Voltage-gated inwardly rectifying potassium channel KCNH2 (Homo sapiens, UniProt Q12809); assay: Inhibition of human ERG
Voltage-gated inwardly rectifying potassium channel KCNH2, sequence (Q12809 whole entry): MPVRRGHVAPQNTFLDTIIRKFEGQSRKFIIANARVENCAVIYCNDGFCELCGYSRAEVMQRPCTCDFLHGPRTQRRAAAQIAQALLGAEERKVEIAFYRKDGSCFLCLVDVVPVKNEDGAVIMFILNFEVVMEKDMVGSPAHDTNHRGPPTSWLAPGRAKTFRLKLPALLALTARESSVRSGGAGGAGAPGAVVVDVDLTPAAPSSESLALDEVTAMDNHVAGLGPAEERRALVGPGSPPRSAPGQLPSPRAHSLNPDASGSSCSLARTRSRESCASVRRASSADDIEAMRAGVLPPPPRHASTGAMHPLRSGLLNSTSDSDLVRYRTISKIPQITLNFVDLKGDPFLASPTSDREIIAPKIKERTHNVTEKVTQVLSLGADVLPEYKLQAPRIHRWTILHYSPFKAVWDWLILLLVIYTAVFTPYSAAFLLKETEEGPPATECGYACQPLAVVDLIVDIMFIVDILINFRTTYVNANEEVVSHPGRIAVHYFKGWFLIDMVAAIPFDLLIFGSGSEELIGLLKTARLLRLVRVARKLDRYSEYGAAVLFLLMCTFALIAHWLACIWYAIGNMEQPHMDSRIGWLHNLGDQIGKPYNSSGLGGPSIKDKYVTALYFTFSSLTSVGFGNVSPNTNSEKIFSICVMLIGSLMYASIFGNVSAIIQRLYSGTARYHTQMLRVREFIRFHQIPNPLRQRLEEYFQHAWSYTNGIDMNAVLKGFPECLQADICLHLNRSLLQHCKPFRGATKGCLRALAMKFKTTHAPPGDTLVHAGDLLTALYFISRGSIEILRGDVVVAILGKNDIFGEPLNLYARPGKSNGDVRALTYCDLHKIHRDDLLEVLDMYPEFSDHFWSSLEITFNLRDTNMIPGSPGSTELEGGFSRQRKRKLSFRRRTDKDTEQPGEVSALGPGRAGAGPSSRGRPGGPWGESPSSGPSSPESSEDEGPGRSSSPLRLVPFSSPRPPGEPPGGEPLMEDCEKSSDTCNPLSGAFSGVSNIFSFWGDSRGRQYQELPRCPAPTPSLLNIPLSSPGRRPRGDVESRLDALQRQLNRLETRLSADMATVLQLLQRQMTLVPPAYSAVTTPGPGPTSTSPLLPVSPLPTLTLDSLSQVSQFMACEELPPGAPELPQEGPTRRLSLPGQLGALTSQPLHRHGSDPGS

[17] = molecular target: Cytochrome P450 2C19 (Homo sapiens, UniProt P33261); assay: Inhibition of CYP2C19 (unknown origin); format: ADME
Cytochrome P450 2C19, sequence (P33261 whole entry): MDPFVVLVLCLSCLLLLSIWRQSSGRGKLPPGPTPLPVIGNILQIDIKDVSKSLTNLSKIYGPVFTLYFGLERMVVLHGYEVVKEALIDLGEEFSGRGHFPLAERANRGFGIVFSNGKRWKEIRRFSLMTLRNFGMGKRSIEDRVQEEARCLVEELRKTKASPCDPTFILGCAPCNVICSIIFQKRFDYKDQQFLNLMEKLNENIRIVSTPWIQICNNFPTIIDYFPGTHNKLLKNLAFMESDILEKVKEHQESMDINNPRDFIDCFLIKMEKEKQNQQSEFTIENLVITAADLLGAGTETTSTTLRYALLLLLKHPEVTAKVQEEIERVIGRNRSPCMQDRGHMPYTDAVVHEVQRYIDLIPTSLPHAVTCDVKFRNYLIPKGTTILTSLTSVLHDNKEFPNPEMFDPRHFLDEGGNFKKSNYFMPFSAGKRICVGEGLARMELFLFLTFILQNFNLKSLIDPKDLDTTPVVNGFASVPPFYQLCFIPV

[18] = Protein binding in human plasma; format: ADME, cell-free
[19] = molecular target: T1, Cytochrome P450 1A2 (Homo sapiens, UniProt P05177); assay: Inhibition of CYP1A2 (unknown origin); format: ADME
T1 sequence (P05177 whole entry): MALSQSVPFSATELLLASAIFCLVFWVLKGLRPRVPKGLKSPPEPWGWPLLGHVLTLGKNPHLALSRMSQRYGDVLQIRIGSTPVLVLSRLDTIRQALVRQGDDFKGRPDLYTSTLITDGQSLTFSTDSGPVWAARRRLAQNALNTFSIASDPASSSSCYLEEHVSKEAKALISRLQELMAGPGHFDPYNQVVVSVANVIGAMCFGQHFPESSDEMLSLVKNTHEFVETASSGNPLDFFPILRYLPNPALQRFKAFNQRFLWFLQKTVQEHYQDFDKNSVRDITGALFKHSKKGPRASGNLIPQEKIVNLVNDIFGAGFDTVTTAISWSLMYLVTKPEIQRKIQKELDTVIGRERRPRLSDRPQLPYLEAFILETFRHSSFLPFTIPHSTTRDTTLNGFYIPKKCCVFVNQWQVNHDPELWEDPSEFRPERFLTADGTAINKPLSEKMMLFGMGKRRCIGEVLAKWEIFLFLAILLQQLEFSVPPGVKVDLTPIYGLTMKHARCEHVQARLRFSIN

[20] = molecular target: Cytochrome P450 2C9 (Homo sapiens, UniProt P11712); assay: Inhibition of CYP2C9 (unknown origin); format: ADME
Cytochrome P450 2C9, sequence (P11712 whole entry): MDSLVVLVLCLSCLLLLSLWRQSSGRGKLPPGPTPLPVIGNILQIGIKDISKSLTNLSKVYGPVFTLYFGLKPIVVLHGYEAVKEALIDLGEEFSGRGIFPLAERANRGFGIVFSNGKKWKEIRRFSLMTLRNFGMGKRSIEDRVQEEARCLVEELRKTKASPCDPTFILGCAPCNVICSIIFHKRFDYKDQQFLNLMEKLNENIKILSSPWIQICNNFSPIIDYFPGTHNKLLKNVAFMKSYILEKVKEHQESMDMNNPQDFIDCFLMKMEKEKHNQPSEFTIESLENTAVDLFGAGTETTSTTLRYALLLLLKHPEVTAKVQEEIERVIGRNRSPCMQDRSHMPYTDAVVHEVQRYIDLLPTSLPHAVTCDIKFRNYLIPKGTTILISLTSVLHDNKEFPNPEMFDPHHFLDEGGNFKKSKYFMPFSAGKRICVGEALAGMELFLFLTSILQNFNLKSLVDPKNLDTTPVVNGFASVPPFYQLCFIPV

[21] = Oral bioavailability in rat at 10 mg/kg; format: ADME, organism-based; details: in vivo
Outline: (§7)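 Rat PK. Intravenous dose was 2.5 mg/kg in PEG400/water 7/3. Oral dose was 10 mg/kg in PEG400.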

[22] = Volume of distribution at steady state in rat at 2.5 mg/kg, iv; format: ADME, organism-based; details: in vivo, read-out: Vdss; outline: as §7
[23] = tested on: P-gp (MDR1); assay: as §5; format: ADME, cell-based, Sus scrofa; details: LLC-PK1; outline: as §6
[24] = Half life in rat at 2.5 mg/kg, iv; format: ADME, organism-based; details: in vivo; outline: as §7
[25] = Clearance in rat at 2.5 mg/kg, iv; format: ADME, organism-based; details: in vivo; outline: as §7
[26] = AUClast in rat at 10 mg/kg, po; format: ADME, organism-based; design: dose 10 mg/kg, route oral, time 0 - last; details: in vivo; outline: as §7
[27] = Cmax in rat at 10 mg/kg, po; format: ADME, organism-based; design: dose 10 mg/kg, route oral; details: in vivo; outline: as §7
[28] = liver microsomes, read-out: Drug metabolism

SMILES | Drug metabolism [8] | CC50 [9] | EC50 ([6]; vero) | Drug metabolism [11] | IC50 [14] | IC50 [15] | IC50 [17] | PPB [18] | IC50 [19] | IC50 [20] | further results
COc1cc(NC(C(=O)c2c[nH]c3ccc(F)cc23)c2ccccc2)cc(OC)c1 (centres undefined) | – | – | – | – | – | – | – | – | – | – | Activity [1]: Non-Toxic; CC50 at 96 h [2]: 13 µM; EC50 [3]: 0.247 µM; EC50 [4]: 0.68 µM; EC50 [5]: 4.8 µM; EC50 ([6]; Dengue virus, Rega, Vero, 96 h): 0.007 µM; Activity [7]: Non-Toxic
COc1cc(NC(C(=O)c2c[nH]c3ccccc23)c2ccccc2)cc(OCCO)c1 (racemic) | 13% | 47 µM | 0.059 µM | 37% | – | – | – | – | – | – | solubility [10]: 60 µM (≈ 25 µg/mL)
COc1cc(NC(C(=O)c2c[nH]c3ccccc23)c2ccccc2)cc(OC)c1 (racemic) | 11% | 16 µM | 0.007 µM | 63% | > 10 µM | > 10 µM | 4 µM | 99.8% | 2.4 µM | 4.8 µM | Activity [1]: Non-Toxic; PPB [12]: 99.9%; Papp [13]: 7.5 ×10⁻⁶ cm/s; IC50 [16]: > 50 µM; Activity [7]: Non-Toxic
COc1cc(NC(C(=O)c2c[nH]c3ccccc23)c2ccccc2)cc(OCCO)c1 (single isomer, unassigned; (+)) | 2% | 105 µM | 0.012 µM | – | > 10 µM | > 10 µM | 4.4 µM | – | > 10 µM | 3.1 µM | bioavailability [21]: 64%; Vd [22]: 5.8 L/kg; fraction unbound [12]: 0.008; Papp A→B [23]: 1.8 ×10⁻⁶ cm/s; half-life [24]: 2.4 h; solubility ([10]; read-out: solubility): 48 µM (≈ 20 µg/mL); clearance [25]: 35 mL/min/kg; IC50 [16]: > 50 µM; metabolised at 0.25 h [11, 28]: 21%; AUC(0-t) [26]: 7.32 µM·h; fraction unbound ([18]; read-out: PPB (converted)): 0.01; Cmax [27]: 706 nM
COc1cc(NC(C(=O)c2c[nH]c3ccccc23)c2ccccc2)cc(OC)c1 (single isomer, unassigned; (+)) | – | – | 0.001 µM | 37% | > 10 µM | > 10 µM | 2.3 µM | 99.7% | 1.4 µM | 3.2 µM | bioavailability [21]: 7%; Vd [22]: 26 L/kg; metabolised at 0.25 h [8, 28]: 14%; CC50 at 96 h [2]: 13 µM; fraction unbound [12]: 0.002; Papp A→B [23]: 7.6 ×10⁻⁶ cm/s; half-life [24]: 4.7 h; solubility ([10]; read-out: solubility): 6 µM (≈ 2.32 µg/mL); clearance [25]: 67 mL/min/kg; EC50 [3]: 0.047 µM; EC50 [4]: 0.092 µM; EC50 [5]: 1.9 µM; AUC(0-t) [26]: 0.422 µM·h; Cmax [27]: 88 nM
COc1cc(NC(C(=O)c2c[nH]c3ccccc23)c2ccccc2)cc(OCCO)c1 (single isomer, unassigned; (-)) | – | 77 µM | 0.456 µM | – | – | – | – | – | – | – | –
COc1cc(NC(C(=O)c2c[nH]c3ccccc23)c2ccccc2)cc(OC)c1 (stereo in doubt; 12b) | 16% | 11 µM | 0.348 µM | 91% | > 10 µM | > 10 µM | 3 µM | 99.9% | 6.4 µM | 3 µM | PPB [12]: > 99.9%; Papp [13]: 7.4 ×10⁻⁶ cm/s; solubility [10]: 9 µM (≈ 3.48 µg/mL)
